Assay outcomes deposited in PubChem BioAssay by several laboratories.
Hits are enriched below; roughly 2.9% of the tested compounds scored in any of these assays.
PfGluPho inh = PfG6PD (Plasmodium falciparum) enzyme inhibition; inhibition, % at 20 µM; PfGluPho enzyme, NADPH resazurin-diaphorase fluorescence; hit rate 0.78% among 350,000;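 active = inhibition reaching at least a set limit at 20 µM in the primary screen, cut at about 59% in these data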;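 also: 0% = DMSO wells with substrate and 100% = DMSO wells lacking glucose-6-phosphate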
Apaf1 inhib = human Apaf-1 inhibition; O14727; reconstituted apoptosome caspase-3 activity, DEVD-Rh110 fluorescence; inhibition, % at 20 µM; hit rate 0.71% among 330,000; active = inhibition of at least 40% at 20 µM;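 also: plate controls were DMSO wells for no effect and DEVD-CHO caspase inhibitor wells for full effect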
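System: reconstituted apoptosome with Apaf-1, cytochrome c, caspase-9, procaspase-3, dATP; Signal: Rh110 fluorescence intensity; Schedule: 30 min compound preincubation, 50 min activation, room temperature; Reagent: cytochrome c trigger plus (Z-DEVD)2-Rh110 caspase-3 substrate.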
EBNA-1 inh = blocks EBNA-1 binding to DNA; EBNA-1 DNA binding, fluorescence polarization; inhibition, % at 14.8 µM; hit rate 0.34% among 300,000; AID 1950; in the data active = inhibition above about 28%
UBC13 polyUb = blocks human UBC13 polyubiquitin chain formation; TR-FRET; inhibition, % at 20 µM; hit rate 0.47% among 330,000; in the data active = inhibition above about 45%, passing the limit was not always enough; inconclusive = no clear call, values can overlap the other calls
Target sequence (P61088 whole entry, looked up): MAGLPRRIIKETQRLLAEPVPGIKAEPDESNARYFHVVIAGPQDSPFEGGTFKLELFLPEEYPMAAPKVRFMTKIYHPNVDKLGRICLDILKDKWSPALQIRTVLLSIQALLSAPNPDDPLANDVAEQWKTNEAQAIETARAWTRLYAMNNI
PfM18AAP inh = PfM18AAP enzyme inhibition; hit rate 1.2% among 290,000; AID 1822; recombinant PfM18AAP, H-Glu-NHMec fluorogenic cleavage; inhibition, % at 7.35 µM;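 active = inhibition above the campaign mean inhibition over all tested compounds plus 3 SD, cut at about 28% in these data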;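 also: 0% = plate median of test compound wells and 100% = 2 mM ZnCl2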
ZTA DNA inh = blocks Epstein-Barr virus ZTA, an EBNA-1 counter-screen. hit rate 0.15% among 320,000. inhibition, % at 11 µM. ZTA-DNA binding, fluorescence polarization. AID 2234. P03206; in the data active = inhibition above about 33%
Target sequence (P03206 whole entry, looked up): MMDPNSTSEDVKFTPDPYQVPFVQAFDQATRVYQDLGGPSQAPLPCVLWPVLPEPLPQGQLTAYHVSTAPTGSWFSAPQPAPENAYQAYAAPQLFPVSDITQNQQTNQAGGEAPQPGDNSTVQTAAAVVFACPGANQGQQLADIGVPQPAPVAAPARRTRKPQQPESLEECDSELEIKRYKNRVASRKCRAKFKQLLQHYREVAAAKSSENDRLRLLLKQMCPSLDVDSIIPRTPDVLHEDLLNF
Numbers without * were called inactive; ? = inconclusive; · = not tested or not shown; + = active, no number.

SMILES	PfGluPho inh	Apaf1 inhib	EBNA-1 inh	UBC13 polyUb	PfM18AAP inh	ZTA DNA inh
CC(=O)N(C)c1ccc(N=Cc2cc3c(cc2[N+](=O)[O-])OCO3)cc1	53.1	64.9*	3.3	-18.3	·	-4.2
COc1ccc(C=Nc2cccnc2N)cc1	9.2	7.6	-10.2	-11.8	30.6*	-1.4
Cc1nc2ncccn2c1-c1csc(Nc2cccc(C(=O)O)c2)n1	28.7	7.0	8.0	6.1	28.7*	-11.9
O=C(Nc1ccc(N2CCOCC2)c2nonc12)C1CCCC1	23.4	20.6	16.8	-35.7	-0.1	8.4
O=c1[nH][nH]c(-c2ccccc2O)c1C(C[N+](=O)[O-])c1cccc(Cl)c1 (stereo unspecified)	1.0	6.6	11.3	4.3	30.5*	-5.1
Fc1ccccc1-c1n[nH]c(=S)n1CC1CCCO1 (stereo unspecified)	26.1	-6.1	11.6	-2.5	31.6*	-5.0
O=C(CSc1nnc(-c2ccco2)c(-c2ccco2)n1)Nc1ccccc1	49.4	31.9	1.5	-6.8	31.7*	20.4
COc1ccc(/C=N/NC(=S)Nc2cccc(C(=O)O)c2)cc1	2.5	9.5	1.7	-2.6	30.5*	-23.6
COc1cc(/C=C(\C#N)C(=O)NCC2CCCO2)c([N+](=O)[O-])cc1OC (stereo unspecified)	-3.5	2.0	-0.7	-2.9	30.3*	-3.9
CCOC(=O)N1CCN(C(=O)C2CCN(C(=O)c3ccccc3C)CC2)CC1	117.3*	·	·	·	·	·
COc1cc(/C=C2/SC(=S)N(CC(=O)NNC(=O)c3ccc(F)cc3)C2=O)cc(OC)c1OC	-15.7	·	·	·	·	·
O=C(O)CCc1ccc(-c2ccccc2)o1	66.1*	6.3	-8.6	-9.8	-57.1	-2.2
N#CC1(NC(=O)COC(=O)c2cc(O)c3ccccc3c2O)CCCCC1	58.7	72.7*	-3.9	-16.7	·	-0.5
O=C(NC1CCCCCC1)C(=S)NC1CCCCC1	10.8	-3.1	-0.2	5.6	30.2*	11.2
CC(C)(C)C1=CC(=O)C(=O)C(C(C)(C)C)=C1	111.3*	13.6	3.5	0.3	-9.4	-11.2
CC1=NN(c2ccccc2)C(=O)C1C=Nc1ccc(N(C)C)cc1 (stereo unspecified)	36.2	38.2	82.3*	-21.2	31.1*	+
CCn1c(SCC(=O)NNC(=O)c2ccc(C)cc2)nnc1-c1ccco1	-9.4	1.9	-16.4	-6.3	1.6	1.7
CCCCCc1cc(=O)oc2c(C(CCN3CCN(c4ccccc4)CC3)c3ccc4c(c3)OCO4)c(OC)cc(OC)c12 (stereo unspecified)	7.6	25.2	-15.2	15.9	·	-2.2
Cc1ccc(C(=O)N(Cc2nnc(-c3ccccc3Cl)o2)C2CC2)o1	14.8	·	·	·	·	·
CCCn1nc(C(=O)NCC2COc3ccccc3O2)c2ccccc2c1=O (stereo unspecified)	7.4	9.9	·	2.0	·	-7.0
Fc1ccc(NC(=S)Nc2cccc3ccccc23)cc1F	34.1	80.6*	0.3	-31.6	10.4	-10.4
COc1ccc(NS(=O)(=O)c2cccc(C(=O)N3CCCC(C)C3)c2)cc1 (stereo unspecified)	7.0	23.6	-2.9	9.7	·	5.1
Cn1c(CC2C(=O)Nc3ccc(Br)cc32)nc2ccccc2c1=O (stereo unspecified)	8.9	-5.9	0.4	4.9	-4.0	-4.5
COc1cc2nc(SCc3ccc(F)cc3)n(Cc3cccs3)c(=N)c2cc1OC	0.8	11.6	4.3	7.7	1.6	-17.1
Cc1cc(C)c(C)c(S(=O)(=O)N2CCCCC2C(=O)O)c1C (stereo unspecified)	31.7	13.0	-10.4	-3.7	-7.3	6.7
SMILES	PfGluPho inh	Apaf1 inhib	EBNA-1 inh	UBC13 polyUb	PfM18AAP inh	ZTA DNA inh
COc1ccc(C(=O)N(CCc2ccccc2)Cc2ccccc2)cc1S(=O)(=O)N1CCOCC1	-10.0	45.0*	1.0	14.2	·	-13.2
COc1ccc(NC2CCCN(C(=O)c3ccccc3N3CCOCC3)C2)cc1OC (stereo unspecified)	34.1	5.7	-4.3	-5.6	4.9	-19.3
Cc1[nH]c2ccc(F)cc2c1CCN(Cc1cccnc1)C(=S)Nc1cccc(F)c1	22.2	6.3	-3.7	2.7	-4.4	6.1
Cc1ncc(CSc2ccc(Cl)cc2)c(CO)c1O	4.9	2.2	-3.5	5.9	-3.1	8.4
COc1ccc(S(=O)(=O)Nc2cccc3ccc(O)cc23)cc1	4.3	-2.8	-8.7	-0.1	·	-3.6
NC(=NCCc1ccccc1)NS(=O)(=O)c1ccc2ccccc2c1	6.1	17.9	-9.4	0.8	5.7	9.1
Cc1nnc(C)c2c(C)n(-c3ccccc3N)c(C)c12	17.5	19.1	-6.2	-20.5	11.3	-10.1
COc1cccc(NC(=O)COC(=O)/C=C/c2ccc(Cl)cc2Cl)c1	-2.7	25.1	38.6*	2.7	1.7	8.6
